ChEMBL document CHEMBL4334486 (J Med Chem, 2019)
pIC50: −log10 of the molar value. The source made the active and inactive calls. The calls are words filed in the database; no cut-off is given here.

What was measured:
Pseudomonas aeruginosa [1] = test: Antimicrobial activity against Pseudomonas aeruginosa PAO1 assessed as inhibition of bacterial growth under Mueller-Hinton conditions without iron supplementation; type: functional
How it was run: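 Ciprofloxacin and deferoxamine serve as controls. MIC is taken as the highest dilution with visually clear wells.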

Pseudomonas aeruginosa [2] = test: Antimicrobial activity against siderophore-producing Pseudomonas aeruginosa PAO1 assessed as inhibition of bacterial growth at 0.125 to 128 ug/mL under iron-supplemented succinate minimal medium in the presence of 50 uM of FeCl3; type: functional, organism-based
How it was run: (§1)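 Succinate minimal medium with FeCl3 at 8 μg/mL (50 μM), inoculated with the strain at 0.5 McFarland. Compound is added from 2-fold DMSO dilutions; DMSO alone is the growth control. Incubation is 24 h. OD600 gives growth, with cell-free baselines. Runs are at least duplicate, mean + SD; Mann−Whitney test, p<0.05.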

Pseudomonas aeruginosa [3] = test: Induction of fluorescent pyoverdine-1 siderophore production in siderophore-producing Pseudomonas aeruginosa PAO1 at 0.125 to 128 ug/mL incubated for 24 hrs under iron-supplemented succinate minimal medium in the presence of 50 uM of FeCl3; type: functional, organism-based
How it was run: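 PAO1 in succinate minimal medium with 8 μg/mL (50 μM) FeCl3, compound from DMSO dilutions. Plates are incubated 24 h at 35 °C. Iron-free pyoverdine is read by absorbance at 405 nm and by fluorescence (excitation 400 nm, emission 447 nm), with cell-free baselines. Runs are in duplicate at least twice, mean + SD.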

[4] = target: Fucose-binding lectin PA-IIL (Pseudomonas aeruginosa (strain ATCC 15692 / DSM 22644 / CIP 104116 / JCM14847 / LMG 12228 / 1C / PRS 101 / PAO1), UniProt Q9HYN5); test: Inhibition of Pseudomonas aeruginosa LecB by fluorescence polarization assay
Chain of Fucose-binding lectin PA-IIL (Q9HYN5 whole entry): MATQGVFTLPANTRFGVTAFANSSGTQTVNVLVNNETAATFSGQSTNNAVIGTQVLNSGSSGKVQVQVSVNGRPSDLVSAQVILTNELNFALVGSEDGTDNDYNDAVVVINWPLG

[5] = target: Fucose-binding lectin PA-IIL (Pseudomonas aeruginosa (strain ATCC 15692 / DSM 22644 / CIP 104116 / JCM14847 / LMG 12228 / 1C / PRS 101 / PAO1)) (UniProt Q9HYN5); test: Potency index, ratio of IC50 for Me-alpha-D-mannoside to IC50 for test compound for inhibition of Pseudomonas aeruginosa LecB by fluorescence polarization assay
Chain of Fucose-binding lectin PA-IIL (Pseudomonas aeruginosa (strain ATCC 15692 / DSM 22644 / CIP 104116 / JCM14847 / LMG 12228 / 1C / PRS 101 / PAO1)) (Q9HYN5 as listed by the source): as the sequence (Q9HYN5 whole entry) above

Pseudomonas aeruginosa [6] = test: Antibiofilm activity against Pseudomonas aeruginosa PAO1 assessed as inhibition of biofilm formation incubated for 24 to 25 hrs at 50 uM by WST8 dye based Diggle-protocol method relative to control; type: functional
How it was run: (§2)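 Modified Diggle microtiter method. Medium is 0.25% (w/v) nutrient broth no. 2 containing compound. PAO1 is grown overnight in LB, washed, and inoculated normalized to OD600 of 1. Plates are incubated humid for 24−25 h at 37 °C and washed twice with water. Wells are then stained for 3 h at 37 °C with 0.5 mM WST-8 plus 20 μM phenazine ethosulfate. Supernatant absorbance is read at 450 nm to give viable biofilm cells.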

Pseudomonas aeruginosa [7] = test: Antibiofilm activity against Pseudomonas aeruginosa PAO1 assessed as inhibition of biofilm formation incubated for 24 to 25 hrs at 20 uM by WST8 dye based Diggle-protocol method relative to control; type: functional; how it was run: as §2
Pseudomonas aeruginosa [8] = test: Antibiofilm activity against Pseudomonas aeruginosa PAO1 assessed as inhibition of biofilm formation incubated for 24 to 25 hrs at 20 uM in presence of sub-inhibitory concentration of tobramycin by WST8 dye based Diggle-protocol method relative to control; type: functional, organism-based
How it was run: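 Diggle WST-8 biofilm method. PAO1 in 0.25% nutrient broth is exposed to compound at 20 μM mixed with tobramycin at 0.1 μM (subinhibitory). Incubation is 24−25 h at 37 °C. Washed wells are stained 3 h with 0.5 mM WST-8 and 20 μM phenazine ethosulfate. A450 of the supernatant is read.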

Pseudomonas aeruginosa [9] = test: Toxicity in Pseudomonas aeruginosa PAO1 incubated for 24 to 25 hrs at 20 uM in presence of sub-inhibitory concentration of tobramycin by WST8 dye based Diggle-protocol method relative to control; type: organism-based; settings: in vivo
Pseudomonas aeruginosa [10] = test: Antibiofilm activity against Pseudomonas aeruginosa PAO1 assessed as inhibition of biofilm formation incubated for 8 hrs at 20 uM by crystal violet based O'Toole method relative to control; type: functional; settings: PAO1, 8 h
How it was run: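 O'Toole biofilm assay. PAO1 is grown in M63 minimal medium with 0.4% arginine and 1 mM MgSO4. Compound at 20 μM, or an equal volume of water as vehicle control, is added at inoculation. Incubation is 8 h at 37 °C. Growth is read at 550 nm on removed medium. Biofilm is stained with 0.1% crystal violet and quantified.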

[11] = Toxicity in human CFBEdeltaF cells isolated from CF patient at 20 uM incubated for 24 hrs by LDH assay; type: cell-based
How it was run: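 CF bronchial epithelial CFBEΔF monolayers are treated with compound at 20 μM (water vehicle control) for 24 h. Cytotoxicity is measured as LDH released into the medium. Triton is the lysis reference.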

Pseudomonas aeruginosa [12] = test: Antimicrobial activity against siderophore-deficient Pseudomonas aeruginosa PAD07 in siderophore-deficient PAD07 assessed as inhibition of bacterial growth at 0.0625 to 128 ug/mL incubated for 24 hrs under iron-supplemented succinate minimal medium in the presence of 50 uM of FeCl3; type: functional, organism-based; how it was run: as §1
[13] = target: Fucose-binding lectin PA-IIL (Pseudomonas aeruginosa (strain ATCC 15692 / DSM 22644 / CIP 104116 / JCM14847 / LMG 12228 / 1C / PRS 101 / PAO1)) (UniProt Q9HYN5); test: Potency index, ratio of IC50 for Me-alpha-L-fucoside to IC50 for test compound for inhibition of Pseudomonas aeruginosa LecB by fluorescence polarization assay
Pseudomonas aeruginosa [14] = test: Antibiofilm activity against Pseudomonas aeruginosa PAO1 assessed as inhibition of biofilm formation incubated for 8 hrs at 20 uM by crystal violet based O'Toole method relative to control
Pseudomonas aeruginosa [15] = test: Antimicrobial activity against Pseudomonas aeruginosa PAO1 assessed as inhibition of planktonic cells growth at >0.15 uM incubated for 24 to 25 hrs; type: functional, organism-based
How it was run: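 PAO1 inoculum from overnight LB culture, washed in 0.25% (w/v) nutrient broth no. 2, normalized to OD600 1 and added to the same broth containing the test compound. Incubation was 24−25 h at 37 °C in a humid environment. Planktonic growth was read from the supernatant: it was regrown in LB at 37 °C for 7−8 h and OD600 was compared with no-supernatant, or CFU were plated on LB agar.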

| SMILES | MIC (Pseudomonas aeruginosa [1]) [µg/mL] | Activity (Pseudomonas aeruginosa [2]) | Activity (Pseudomonas aeruginosa [3]) | pIC50 [4] | inhibition at 20 µM (Pseudomonas aeruginosa [10]) [%] | Activity [11] | also measured |
| --- | --- | --- | --- | --- | --- | --- | --- |
| CC(C)(C)c1cc2c(OCCCn3cc(CN(O)C(=O)CCCCCn4cc(CO[C@H]5O[C@H](CO)[C@@H](O)[C@H](O)[C@@H]5O)nn4)nn3)c(c1)Cc1cc(C(C)(C)C)cc(c1OCCCn1cc(CN(O)C(=O)CCCCCn3cc(CO[C@H]4O[C@H](CO)[C@@H](O)[C@H](O)[C@@H]4O)nn3)nn1)Cc1cc(C(C)(C)C)cc(c1OCCCn1cc(CN(O)C(=O)CCCCCn3cc(CO[C@H]4O[C@H](CO)[C@@H](O)[C@H](O)[C@@H]4O)nn3)nn1)Cc1cc(C(C)(C)C)cc(c1OCCCn1cc(CN(O)C(=O)CCCCCn3cc(CO[C@H]4O[C@H](CO)[C@@H](O)[C@H](O)[C@@H]4O)nn3)nn1)C2 | > 512 | inactive | Dose-dependent effect | 6.18 | 84 | Non-Toxic | Ratio IC50 [5]: 236; inhibition at 50 µM (Pseudomonas aeruginosa [6]): 70%; inhibition at 20 µM (Pseudomonas aeruginosa [7]): 83%; inhibition (Pseudomonas aeruginosa [8]): Active; Activity (Pseudomonas aeruginosa [9]): Non-Toxic |
| C[C@@H]1O[C@@H](OCc2cn(CCCCCC(=O)N(O)Cc3cn(CCCOc4c5cc(C(C)(C)C)cc4Cc4cc(C(C)(C)C)cc(c4OCCCn4cc(CN(O)C(=O)CCCCCn6cc(CO[C@@H]7O[C@@H](C)[C@@H](O)[C@@H](O)[C@@H]7O)nn6)nn4)Cc4cc(C(C)(C)C)cc(c4OCCCn4cc(CN(O)C(=O)CCCCCn6cc(CO[C@@H]7O[C@@H](C)[C@@H](O)[C@@H](O)[C@@H]7O)nn6)nn4)Cc4cc(C(C)(C)C)cc(c4OCCCn4cc(CN(O)C(=O)CCCCCn6cc(CO[C@@H]7O[C@@H](C)[C@@H](O)[C@@H](O)[C@@H]7O)nn6)nn4)C5)nn3)nn2)[C@@H](O)[C@H](O)[C@@H]1O | > 512 | inactive | Dose-dependent effect | 6.60 | 72 | Non-Toxic | Activity (Pseudomonas aeruginosa [12]): inactive; Ratio IC50 [13]: 3.37; inhibition (Pseudomonas aeruginosa [6]): inactive; inhibition (Pseudomonas aeruginosa [14]): inactive |
| CC(C)(C)c1cc2c(OCCCn3cc(CN(O)C(=O)CCCCCn4cc(CO[C@H]5O[C@H](CO)[C@@H](O)[C@H](O)[C@H]5O)nn4)nn3)c(c1)Cc1cc(C(C)(C)C)cc(c1OCCCn1cc(CN(O)C(=O)CCCCCn3cc(CO[C@H]4O[C@H](CO)[C@@H](O)[C@H](O)[C@H]4O)nn3)nn1)Cc1cc(C(C)(C)C)cc(c1OCCCn1cc(CN(O)C(=O)CCCCCn3cc(CO[C@H]4O[C@H](CO)[C@@H](O)[C@H](O)[C@H]4O)nn3)nn1)Cc1cc(C(C)(C)C)cc(c1OCCCn1cc(CN(O)C(=O)CCCCCn3cc(CO[C@H]4O[C@H](CO)[C@@H](O)[C@H](O)[C@H]4O)nn3)nn1)C2 | – | – | – | – | 92 | Non-Toxic | – |
| O=C(CCCCCn1cc(CO[C@H]2O[C@H](CO)[C@@H](O)[C@H](O)[C@@H]2O)nn1)NOCc1ccccc1 | – | – | – | 3.83 | – | – | – |
| NC[C@H]1O[C@H](O[C@H]2[C@H](O)[C@@H](O[C@H]3O[C@H](CO)[C@@H](O)[C@H](N)[C@H]3O)[C@H](N)C[C@@H]2N)[C@H](N)C[C@@H]1O | – | – | – | – | – | – | Activity (Pseudomonas aeruginosa [15]): Active |
| C[C@@H]1O[C@@H](OCc2cn(CCCCCC(=O)NOCc3ccccc3)nn2)[C@@H](O)[C@H](O)[C@@H]1O | – | – | – | 6.30 | – | – | – |
